Reference: ChEMBL document CHEMBL1772966, “3,5-Bis(benzylidene)-1-[3-(2-hydroxyethylthio)propanoyl]piperidin-4-ones: a novel cluster of potent tumor-selective cytotoxins” (J Med Chem, 2011)
The source made the active and inactive calls. No cut-off for these calls is given here.

Experiments:
L1210 [1] = experiment: Anticancer activity against mouse L1210 cells after 48 hrs; type: functional, cell-based; conditions: L1210, 48 h
Mus musculus [2] = experiment: Neurotoxicity in mouse at 30 to 300 mg/kg, ip after 0.5 hrs by rotarod method; type: toxicity, organism-based; parameters: dose 30-300 mg/kg, route intraperitoneal; conditions: in vivo
Outline: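 Mice given 30, 100 and 300 mg/kg by intraperitoneal injection; animals scored for mortality and neurotoxicity at 0.5 and 4 h after dosing.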

[3] = Anticancer activity against human Molt4/C8 cells after 72 hrs; type: functional, cell-based; conditions: MOLT-4, 72 h
Mus musculus [4] = experiment: Toxicity in mouse assessed as mortality at 30 to 300 mg/kg, ip after 0.5 to 4 hrs; type: organism-based; parameters: dose 30-300 mg/kg, route intraperitoneal; conditions: in vivo
Outline: (§1)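 Mice dosed intraperitoneally at 30, 100 and 300 mg/kg; animals observed for deaths and neurological deficit at 0.5 and 4 h after injection.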

CCRF-CEM [5] = experiment: Anticancer activity against human CEM cells after 72 hrs; type: functional, cell-based
MOLT-4 = experiment: Ratio of melphalan IC50 to compound IC50 for human Molt4/C8 cells; type: functional
CCRF-CEM [6] = experiment: Ratio of melphalan IC50 to compound IC50 for human CEM cells; type: functional
HSC-3 [7] = experiment: Cytotoxicity against human HSC3 cells after 48 hrs; type: functional; conditions: HSC-3, 48 h
[8] = Cytotoxicity against human HPLF cells after 48 hrs; type: cell-based
HSC-4 [9] = experiment: Cytotoxicity against human HSC4 cells after 48 hrs; type: functional; conditions: HSC-4, 48 h
HSC-4 [10] = experiment: Selectivity index, ratio of average CC50 for normal human cell line to CC50 for human HSC4 cells
HL-60 [11] = experiment: Cytotoxicity against human HL60 cells after 48 hrs; type: functional; conditions: HL-60, 48 h
HL-60 [12] = experiment: Selectivity index, ratio of average CC50 for normal human cell line to CC50 for human HL-60 cells
[13] = Cytotoxicity against human HGF cells after 48 hrs; type: cell-based
HSC-2 [14] = experiment: Selectivity index, ratio of average CC50 for normal human cell line to CC50 for human HSC2 cells
[15] = Cytotoxicity against human HPC cells after 48 hrs; type: cell-based
HSC-2 [16] = experiment: Cytotoxicity against human HSC2 cells after 48 hrs; type: functional; conditions: HSC-2, 48 h
HSC-3 [17] = experiment: Selectivity index, ratio of average CC50 for normal human cell line to CC50 for human HSC3 cells
Mus musculus [18] = experiment: Neurotoxicity in mouse at 30 to 300 mg/kg, ip after 0.5 to 4 hrs by rotarod method; type: toxicity, organism-based; parameters: dose 30-300 mg/kg, route intraperitoneal; conditions: in vivo; outline: as §1
HCT-116 = experiment: Anticancer activity against human HCT116 cells; type: functional, cell-based
COLO 205 = experiment: Anticancer activity against human COLO205 cells; type: functional, cell-based
SW-620 = experiment: Anticancer activity against human SW620 cells; type: functional, cell-based
HCC 2998 = experiment: Anticancer activity against human HCC2998 cells; type: functional, cell-based
HCT-15 = experiment: Anticancer activity against human HCT15 cells; type: functional, cell-based
KM12 = experiment: Anticancer activity against human KM12 cells; type: functional, cell-based
CCRF-CEM [19] = experiment: Anticancer activity against human CCRF-CEM cells; type: functional, cell-based
HT-29 = experiment: Anticancer activity against human HT-29 cells; type: functional, cell-based
HL-60 [20] = experiment: Anticancer activity against human HL60 cells; type: functional, cell-based
K562 = experiment: Anticancer activity against human K562 cells; type: functional, cell-based
RPMI-8226 = experiment: Anticancer activity against human RPMI8226 cells; type: functional, cell-based
L1210 [21] = experiment: Ratio of melphalan IC50 to compound IC50 for mouse L1210 cells; type: functional
HSC-2 [22] = experiment: Induction of mitochondrial pathway-dependent apoptosis in human HSC2 cells assessed as caspase 3 activation at 1 to 3 uM; type: functional, cell-based
Outline: (§2)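 Caspase-3 activity measured in lysates of treated HL-60 and HSC-2 cells: 100 μg protein per assay, incubated 2 h with the substrate. Mean ± SD of three experiments.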

HSC-2 [23] = experiment: Induction of mitochondrial pathway-dependent apoptosis in human HSC2 cells assessed as DNA fragmentation at 0.5 to 8 uM after 6 hrs by agarose gel electrophoresis; type: functional, cell-based
Outline: (§3)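 Cells exposed 6 h to a range of concentrations; a UV-irradiated comparison was given 1 min of UV. Treated and control cells were then held 3 h in regular culture medium, after which DNA was extracted and run on 2% agarose gel electrophoresis.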

HL-60 [24] = experiment: Induction of mitochondrial pathway-dependent apoptosis in human HL60 cells assessed as DNA fragmentation at 0.5 to 8 uM after 6 hrs by agarose gel electrophoresis; type: functional, cell-based; outline: as §3
HL-60 [25] = experiment: Induction of mitochondrial pathway-dependent apoptosis in human HL60 cells assessed as caspase 3 activation at 1 to 3 uM; type: functional, cell-based; outline: as §2

| Structure (SMILES) | IC50 (L1210 [1]) [µM] | IC50 [3] [µM] | Activity (Mus musculus [4]) | IC50 (CCRF-CEM [5]) [µM] | Activity (Mus musculus [18]) | IC50 (HCT-116) [µM] | IC50 (COLO 205) [µM] | IC50 (SW-620) [µM] | IC50 (HCC 2998) [µM] | IC50 (HCT-15) [µM] | IC50 (KM12) [µM] | IC50 (CCRF-CEM [19]) [µM] | IC50 (HT-29) [µM] | IC50 (HL-60 [20]) [µM] | IC50 (K562) [nM] | also measured |
| --- | --- | --- | --- | --- | --- | --- | --- | --- | --- | --- | --- | --- | --- | --- | --- | --- |
| Cc1ccc(/C=C2\CN(C(=O)CCSCCS(=O)(=O)O)C/C(=C\c3ccc(C)cc3)C2=O)cc1 | 198 | 79.7 | Non-toxic | 194 |  |  |  |  |  |  |  |  |  |  |  | Activity (Mus musculus [2]): Toxic |
| O=C1/C(=C/c2ccccc2)CN(C(=O)CCSCCO)C/C1=C\c1ccccc1 | 3.8 | 0.66 |  | 0.57 |  |  |  |  |  |  |  |  |  |  |  | Ratio IC50 (MOLT-4): 4.9; Ratio IC50 (CCRF-CEM [6]): 4.3; CC50 (HSC-3 [7]): 2800 nM; CC50 at 48 h [8]: 13 µM; CC50 (HSC-4 [9]): 1300 nM; Ratio (HSC-4 [10]): 11.3; CC50 (HL-60 [11]): 1700 nM; Ratio (HL-60 [12]): 8.7; CC50 at 48 h [13]: 17 µM; Ratio (HSC-2 [14]): 9.2; CC50 at 48 h [15]: 14 µM; CC50 (HSC-2 [16]): 1600 nM; Ratio (HSC-3 [17]): 5.3 |
| O=C1/C(=C/c2ccc([N+](=O)[O-])cc2)CN(C(=O)CCSCCS(=O)(=O)O)C/C1=C\c1ccc([N+](=O)[O-])cc1 | 11.4 | 6.98 | Non-toxic | 7.44 | Non-toxic |  |  |  |  |  |  |  |  |  |  |  |
| O=c1[nH]cc(F)c(=O)[nH]1 [FLUOROURACIL] |  |  |  |  |  | 8.51 | 4.17 | > 100 | 13.5 | 9.71 | 8.32 | 33.1 | 10.2 | > 100 | 2400 |  |
| O=C1/C(=C/c2ccccc2)CN(C(=O)CCSCCS(=O)(=O)O)C/C1=C\c1ccccc1 | 234 | 143 | Non-toxic | 125 |  |  |  |  |  |  |  |  |  |  |  | Activity (Mus musculus [2]): Toxic |
| O=C1/C(=C/c2ccc(Cl)cc2)CN(C(=O)CCSCCS(=O)(=O)O)C/C1=C\c1ccc(Cl)cc1 | 100 | 35.8 | Non-toxic | 41.6 | Non-toxic | 28.2 | 24 | 29.5 | 22.4 | 30.2 | 25.1 | 9.33 | 25.1 | 25.7 | 28200 | IC50 (RPMI-8226): 18.2 µM |
| O=C1/C(=C/c2ccc([N+](=O)[O-])cc2)CN(C(=O)CCSCCO)C/C1=C\c1ccc([N+](=O)[O-])cc1 | 3.92 | 0.49 | Non-toxic | 0.48 | Non-toxic | 0.11 | 0.06 | 0.07 | 0.28 | 0.21 | 0.17 | 0.04 | 0.1 | 0.1 | 60 | Ratio IC50 (MOLT-4): 6.7; Ratio IC50 (L1210 [21]): 96; Ratio IC50 (CCRF-CEM [6]): 5.1; CC50 (HSC-3 [7]): 690 nM; CC50 at 48 h [8]: 6.4 µM; CC50 (HSC-4 [9]): 380 nM; Activity (HSC-2 [22]): inactive; Ratio (HSC-4 [10]): 15.5; CC50 (HL-60 [11]): 440 nM; Ratio (HL-60 [12]): 13.3; CC50 at 48 h [13]: 5.4 µM; Activity (HSC-2 [23]): inactive; Ratio (HSC-2 [14]): 17.3; IC50 (RPMI-8226): 0.02 µM; Activity (HL-60 [24]): Active; Activity (HL-60 [25]): Active; CC50 at 48 h [15]: 5.8 µM; CC50 (HSC-2 [16]): 340 nM; Ratio (HSC-3 [17]): 8.5 |
